DSG3 Ab inh: inhibitors of pemphigus antibody binding to DSG3, primary screen, biochemical, bead-based, flow cytometry, scFv-GFP | Desmoglein-3 (Homo sapiens), P32926 | DSG3-coupled beads, scFv-anti-DSG3-GFP binding; hits give low values | binding (percent of control), % at 10 µM | hit rate 0.48% among 310,000 | AID 588358, 2011;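 active = binding more than 3 SD below its plate's average and above zero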;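 note: hits lower antibody fragment binding to DSG3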
SUMO1-SIM PPI: modulators of SUMO1 protein-protein interactions, primary screen, biochemical, uHTS. Small ubiquitin-related modifier 1 (Homo sapiens), P63165. SUMO1 binding to a labelled peptide, TR-FRET, 1 h. inhibition, % at 20 µM. hit rate 0.33% among 360,000; in the data active = inhibition above about 37%
Target sequence (P63165 whole entry, looked up): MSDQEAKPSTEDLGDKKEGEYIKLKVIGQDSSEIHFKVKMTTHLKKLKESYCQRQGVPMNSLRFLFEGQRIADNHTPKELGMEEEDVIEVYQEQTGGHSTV
LMPTP block: LMPTP phosphatase inhibitors, primary screen, biochemical, fluorescence intensity, uHTS. inhibition, % at 20 µM. Low molecular weight phosphotyrosine protein phosphatase (Homo sapiens), P24666. hit rate 0.22% among 360,000. recombinant LMPTP-A, OMFP fluorogenic substrate. AID 651560, 2012;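 active = compounds that cut the enzyme signal by at least half of the control window in the single-dose screen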;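 note: plate controls were DMSO wells with enzyme plus substrate for no effect and substrate without enzyme for full effect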
Target sequence (P24666 whole entry, looked up): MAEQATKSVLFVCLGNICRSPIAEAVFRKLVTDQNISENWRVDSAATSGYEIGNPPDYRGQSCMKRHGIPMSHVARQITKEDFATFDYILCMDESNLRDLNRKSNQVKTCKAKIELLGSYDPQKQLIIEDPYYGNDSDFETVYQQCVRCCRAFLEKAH
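Test system: LMPTP-A, protein tyrosine phosphatase of low molecular weight; Input: 0.625 nM enzyme; Incubation: 50 min dark incubation at room temperature; Signal: endpoint fluorescence intensity from OMFP dephosphorylation; Read-out basis: % inhibition versus control wells.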
Scp-1 inhibitor: Scp-1 phosphatase inhibitors, primary screen, biochemical, colorimetric, uHTS. Carboxy-terminal domain RNA polymerase II polypeptide A small phosphatase 1 (Homo …. Recombinant Scp1, phosphopeptide, malachite green phosphate absorbance. inhibition, % at 20 µM. hit rate 0.88% among 340,000. AID 493091, 2011;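 active = inhibition above about 50% at 20 µM, limit read from the data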;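 note: plate controls were DMSO wells with enzyme for no effect and wells lacking enzyme for full effect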
Target sequence (Q9GZU7 76-261 limits assumed): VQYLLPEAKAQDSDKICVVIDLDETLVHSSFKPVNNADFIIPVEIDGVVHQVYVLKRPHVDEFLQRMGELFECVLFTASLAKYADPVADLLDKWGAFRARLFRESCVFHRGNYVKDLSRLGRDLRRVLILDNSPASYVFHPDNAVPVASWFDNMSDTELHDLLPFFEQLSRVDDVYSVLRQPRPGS
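Assay system: SCP-1 catalytic fragment, aa 76-261 | Buffer or medium: Tris acetate buffer pH 5.5 with MgCl2 and Tween-20 | Compound: One concentration, 20 µM, with 1.0% DMSO | Also added: Phospho 17-mer peptide substrate | Signal: Absorbance at 630 nm | Incubation: 45 min enzyme reaction at room temperature | Measure: % inhibition of SCP-1 phosphate liberation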
STEP inh: STEP phosphatase inhibitors, primary screen, biochemical, fluorescence intensity, uHTS; inhibition, % at 20 µM; hit rate 0.25% among 360,000; recombinant STEP, OMFP fluorogenic substrate; Tyrosine-protein phosphatase non-receptor type 5 (Homo sapiens), P54829;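 active = inhibition at 20 µM, scaled per plate between control wells, above about 37%, limit read from the data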;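 note: 0% = DMSO with enzyme and substrate and 100% = substrate only without enzyme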
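Assay system: isolated STEP enzyme / Timing: 20 min at room temperature, dark / Doses: 20 µM, 1% DMSO / Technique: fluorescence intensity, excitation 480 nm, emission 540 nm / Reagent: fluorogenic phosphatase substrate OMFP at 25 µM final / Measure: percent inhibition scaled to no-enzyme and uninhibited-enzyme controls, plate-pattern corrected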
Numbers without * were called inactive; ? = inconclusive; nt = no result given. In the library only some 1.7% were active in any assay of this set; here they are far more common.

SMILES	DSG3 Ab inh	SUMO1-SIM PPI	LMPTP block	Scp-1 inhibitor	STEP inh
CC1CC(C)CN(C(=O)COC(=O)c2ccc(Cl)nc2)C1 (stereo not given)	94	3	0	-3	4
O=C1CCCN1C(=O)COc1ccccc1[N+](=O)[O-]	99	-8	-2	-3	-1
CN(C)c1ccc(-c2csc(C(C)(O)c3ccc(F)c(F)c3)n2)cc1 (stereo not given)	nt	4	3	nt	1
Cc1ccc(-n2c(N)c(C(=O)N3CCN(C)CC3)sc2=S)cc1	101	-15	-1	-8	96*
COCCCNC(=S)NC1CC2CCC(C1)N2Cc1ccccc1 (stereo not given)	107	0	1	1	3
O=C(CCc1ccccc1Cl)NC1CCCN(c2ccc(C(F)(F)F)cn2)C1 (stereo not given)	82*	2	2	3	0
COc1ccc(N2CCN(C(c3cccs3)C(C)NC(=O)C(=O)N3CCCCC3)CC2)cc1 (stereo not given)	?	-1	0	-5	29
COc1ccc(OC[C@@H](O)CNC(=O)c2cccc3c2C(=O)c2ccc(-c4ccc(F)cc4OCc4ccccc4)cc2S3(=O)=O)cc1	60*	-2	2	-7	0
CCc1ccc(C2=NN(C(C)=O)C(c3ccco3)C2)cc1 (stereo not given)	96	0	0	69*	-2
Cc1cc2cc(CNC(=O)c3ccc4c(c3)OCO4)ccc2n1C	93	-22	55*	-1	0
Cc1ccc2nc(NC(=O)C3CCN(S(=O)(=O)c4cc([N+](=O)[O-])ccc4Cl)CC3)sc2c1	96	3	4	64*	0
CCCn1c(N)c(C(=O)COC(=O)COc2ccc(Cl)c(C)c2)c(=O)n(C)c1=O	101	0	1	-8	-2
CCOc1cc(/C=C(/C#N)C(=O)Nc2ccc(OC)cc2)ccc1OCc1ccc(C(=O)O)cc1	106	9	80*	14	23
CN1C(=O)/C(=C/c2ccc(-c3ccccc3[N+](=O)[O-])o2)SC1=Nc1ccc(Cl)c(C(=O)O)c1	97	39*	2	3	9
COc1ccc(OCC(=O)OCC(=O)Nc2ccc3[nH]c(=O)[nH]c3c2)cc1	98	62*	-2	-8	-2
CSc1nc(Cl)cc(N2CCOCC2)n1	104	-2	-1	-8	2
O=C1NC[C@H](CCCCN2C[C@H](Cc3ccc(O)cc3)N(Cc3ccccc3)C(=O)C2=O)N(CC2CCCCC2)C1=O	nt	-3	-2	nt	nt
CC(C)c1cc(N2CCN(C(=O)c3ccco3)CC2)n2c(nc3ccccc32)c1C#N	92	4	2	6	1
NC(=O)c1cc[n+](CC2=C(C(=O)O)N3C(=O)[C@@H](NC(=O)C(c4ccccc4)S(=O)(=O)[O-])[C@H]3SC2)cc1 (stereo not given in full)	97	82*	15	85*	97*
Cc1ccc2c(COC(=O)c3ccc(NC(=O)CC#N)cc3)cc(=O)oc2c1C	93	0	1	4	-1
Nn1c(SCC(=O)Nc2c(F)cc(F)cc2Br)nnc1C1CCCCC1	101	46*	0	0	4
CC(Nc1nc(-c2ccc(F)cc2)cs1)c1nc2cc(C(F)(F)F)ccc2n1CCOCCO (stereo not given)	104	1	2	-2	0
CCOC(=O)N1CCC(N(CCN(C)C)C(=S)Nc2ccccc2OC)CC1	103	-3	-7	-11	3
COc1ccc(/C=C/C(=O)NCc2ccccn2)cc1	107	1	0	0	1
CC(=O)Nc1ccc(N/C(C)=C/C(=O)c2cccnc2)cc1	101	-3	-1	-1	2
SMILES	DSG3 Ab inh	SUMO1-SIM PPI	LMPTP block	Scp-1 inhibitor	STEP inh
CCN(CC)CCOC(=O)c1ccc(N/C=C(/C#N)c2nc(-c3cc4ccccc4oc3=O)cs2)cc1	91	-63	30	-5	52*
COCCN1C(=O)CCC1(C)C(=O)NC(C)(C)C (stereo not given)	nt	2	-1	nt	0
CCn1c(-c2cccs2)nc2ccccc21	101	-6	0	3	2
COc1cc2c(=O)[nH]c3cc([N+](=O)[O-])ccc3c2cc1[N+](=O)[O-]	102	99*	38	nt	3
O=C(CCS(=O)(=O)c1ccccc1)Nc1nc(-c2cccs2)cs1	69*	-11	2	-15	-1
CCN1CCN(C(=O)c2ccc(CN(c3ccccc3)S(=O)(=O)c3ccccc3)cc2)CC1	102	-1	0	-3	0
CC1CCCN(CCCNC(=O)C2CC(=O)N(c3ccc(F)c(Cl)c3)C2)C1 (stereo not given)	119	42*	-1	-11	-1
COc1cccc(/C=N/NC(=O)c2cc3cc([N+](=O)[O-])ccc3s2)c1O	107	0	88*	45	97*
O=C(Nc1ccncc1NC(=O)c1cccc([N+](=O)[O-])c1)c1cccc([N+](=O)[O-])c1	99	76*	55*	9	30
CCn1c(SCC(=O)c2ccc(Cl)cc2)nnc1-c1ccoc1C	102	39*	-1	-2	1
O=c1cc(-c2ccc(O)cc2)oc2c1ccc1ccccc12	91	90*	54*	15	22
Cc1ccc(-c2[nH]ncc2C(=O)c2ccccc2C)c(O)c1	95	4	-1	-6	-1
CC(C)(C)c1ccc(C(=O)N2CCNC(=O)C2CC(=O)Nc2ccc(F)cc2)cc1 (stereo not given)	120	-2	-1	2	-1
CC(=O)N(c1ccccc1)c1nc2ccccc2s1	93	2	-1	-1	0
COCCCNC(=O)CCn1c(=O)c2ccccc2n(CC(=O)NCCC2=CCCCC2)c1=O	68*	1	0	-5	1
O=C(Nc1nccs1)c1cc(-c2ccccn2)nc2c(Cl)cccc12	111	53*	0	-5	0
CC(=O)c1c(C)[nH]c(C(=O)CN(C)CC(=O)Nc2ccccc2Cl)c1C	126	-3	0	-15	1
CC(C)CC1NC(=O)N(CC(=O)N2CCCc3ccccc32)C1=O (stereo not given)	102	6	-1	-3	-2
O=C(c1ccccc1)N1CCC(c2nc3c(nnn3Cc3ccco3)c(=O)[nH]2)CC1	107	53*	-1	3	1
CCN(C(=O)Cc1ccccc1OC)c1nnc(-c2ccncc2)s1	100	-3	0	-7	2

From PubChem BioAssay
